Active and inactive are the calls of the source. No cut-off for these calls is given here.
Columns and labels:
PC-12 [1] = assay: Induction of neurite growth in rat PC12D cells at 10 umol after 48 hrs; assay type: functional, cell-based
Procedure, shortened: (§1)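 No NGF was added. PC12D cells were detached with EGTA/PBS and plated on poly-L-lysine. After 24 h they went into medium with 1% fetal calf serum and 2% horse serum plus compound (DMSO stocks 50 mmol). Cells were fixed after 48 h in 2% glutaraldehyde. The percentage with processes ≥ cell-body diameter was scored by phase-contrast microscopy: 3 fields/well, 6 wells/sample.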

PC-12 [2] = assay: Induction of neurite growth in rat PC12D cells at 30 umol after 48 hrs; assay type: functional, cell-based; procedure, shortened: as §1
PC-12 [3] = assay: Induction of neurite growth in rat PC12D cells at 100 umol after 48 hrs; assay type: functional, cell-based; procedure, shortened: as §1
PC-12 [4] = assay: Increase of nerve growth factor-stimulated neurite growth in rat PC12D cells at 100 umol after 48 hrs; assay type: functional
Procedure, shortened: (§2)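 PC12D cells detached with 1 mmol EGTA in PBS for 30 min, seeded at 2 × 10^4 cells/well on poly-L-lysine. After 24 h, switched to medium with 1% fetal calf serum, 2% horse serum, NGF 2 ng/mL plus compound at 10, 30 or 100 µmol (DMSO stocks 50 mmol). Fixed after 48 h with 2% glutaraldehyde, 37 °C, 1 h.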

PC-12 [5] = assay: Increase of nerve growth factor-stimulated neurite growth in rat PC12D cells at 10 to 100 umol after 48 hrs; assay type: functional, cell-based; procedure, shortened: as §2

SMILES: CC(=O)O[C@@H]1[C@@H](O)[C@H](C)O[C@@H](OC[C@H]2O[C@@H](Oc3cc(O)c4c(=O)cc(-c5ccc(O)cc5)oc4c3)[C@H](O)[C@@H](O)[C@@H]2O)[C@@H]1OC(C)=O
- Activity (PC-12 [1]): inactive
- Activity (PC-12 [2]): inactive
- Activity (PC-12 [3]): inactive
- Activity (PC-12 [4]): 14.9%

SMILES: C=CCc1ccc(O[C@@H]2O[C@H](CO)[C@@H](O)[C@H](O)[C@H]2O)c(OC)c1
- Activity (PC-12 [5]): inactive

SMILES: CC(=O)O[C@@H]1[C@@H](O)[C@H](C)O[C@@H](OC[C@H]2O[C@@H](Oc3cc4oc(-c5ccc(O)cc5)cc(=O)c4c(O)c3O)[C@H](O)[C@@H](O)[C@@H]2O)[C@@H]1OC(C)=O
- Activity (PC-12 [5]): inactive

SMILES: CC(=O)O[C@@H]1[C@@H](O)[C@H](C)O[C@@H](OC[C@H]2O[C@@H](Oc3cc(O)c4c(=O)cc(-c5ccc(O)cc5)oc4c3)[C@H](O)[C@@H](O)[C@@H]2O)[C@@H]1O
- Activity (PC-12 [1]): inactive
- Activity (PC-12 [2]): inactive
- Activity (PC-12 [3]): inactive
- Activity (PC-12 [4]): 16.1%

From ChEMBL document CHEMBL1151190, “Acetylated flavonoid glycosides potentiating NGF action from Scoparia dulcis” (2004)
